The source of these data is ChEMBL document CHEMBL1144551, “Enantioselective synthesis and antiviral activity of purine and pyrimidine cyclopentenyl C-nucleosides” (Bioorg Med Chem, 2007).

One data set concerns Cowpox virus. As to the kind of experiment: Antiviral activity against Cowpox virus. The format is functional, organism-based.
The next data set has as its system West Nile virus. The data set is described as follows: Antiviral activity against West Nile virus. The format is functional, organism-based.
Data set [1] is described as follows: Cytotoxicity against PBM cells. The class given is cell-based. The conditions noted are these: Homo sapiens, PBMC.
The next data set relates to Vaccinia virus. The data set is described as follows: Antiviral activity against vaccinia virus. The conditions noted are these: Orthopoxvirus vaccinia. The class given is functional, organism-based.
A further data set has as its system Human alphaherpesvirus 2. As to the kind of experiment: Antiviral activity against herpes simplex virus 2. The class given is functional, organism-based.
Another data set deals with SARS-CoV. The data set is described as follows: Antiviral activity against SARS coronavirus. The class given is functional, organism-based. The conditions noted are these: Severe acute respiratory syndrome-related coronavirus.
A further data set deals with CCRF-CEM. As to the kind of experiment: Cytotoxicity against CEM cells. The format is cell-based. The conditions noted are these: Homo sapiens.
For another data set, the system named is Tacaribe virus. As to the kind of experiment: Antiviral activity against tacaribe virus. The format is functional, organism-based. Conditions: Mammarenavirus tacaribeense.
Data set [2] has as its system Human immunodeficiency virus 1. As to the kind of experiment: Antiviral activity against HIV1 LA1 in human PBM cells. The conditions noted are these: Human immunodeficiency virus 1, LA1, PBMC. The format is functional, organism-based. The method, boiled down: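 Human peripheral blood mononuclear (PBM) cells were infected with HIV-1 strain LAI, and antiviral activity was expressed as EC50.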

For a further data set, the system named is Human alphaherpesvirus 1. The data set is described as follows: Antiviral activity against HSV1. The format is functional, organism-based.
The subject of another data set is Dengue virus. The data set is described as follows: Antiviral activity against dengue virus. The class given is functional, organism-based.
A further data set relates to LLC-MK2. The data set is described as follows: Cytotoxicity against LLC-MK2 cells. The class given is cell-based, Macaca mulatta. Conditions: rhesus monkey.
For the next data set, the system named is Vero. The data set is described as follows: Cytotoxicity against Vero cells. The format is cell-based. The conditions noted are these: Chlorocebus sabaeus.
In another data set the test system is Punta Toro virus. The data set is described as follows: Antiviral activity against Punta Toro virus. The class given is functional, organism-based.
The subject of another data set is Human alphaherpesvirus 3. The data set is described as follows: Antiviral activity against varicella zoster virus. The format is functional, organism-based.
Another data set concerns Yellow fever virus. As to the kind of experiment: Antiviral activity against yellow fever virus. The class given is functional, organism-based.
Another data set relates to Hepatitis C virus. The data set is described as follows: Antiviral activity against hepatitis C virus. Conditions: Hepacivirus hominis. The class given is functional, organism-based.
Data set [3] has as its system Venezuelan equine encephalitis virus. As to the kind of experiment: Antiviral activity against Venezulean equine encephalitis virus. The format is functional, organism-based.

Active and inactive are the calls of the source. The calls are words filed in the database; no cut-off is given here.

In the data set with Cowpox virus, `Nc1ncnc2c1ncn2[C@@H]1C=C(CO)[C@@H](O)[C@H]1O` [NEOPLANOCIN A] registered an EC50 of 8.4 µM and a half-inhibitory concentration (IC50) of more than 300 µM. The EC50 in the data set with West Nile virus was more than 51 µM.
For the compound `Cc1cn([C@H]2C[C@H](N=[N+]=[N-])[C@@H](CO)O2)c(=O)[nH]c1=O` [ZIDOVUDINE], in data set [1], the IC50 is more than 100 µM.
On to `O=c1[nH]cc([C@@H]2C=C(CO)[C@@H](O)[C@H]2O)c(=O)[nH]1`, for which the IC50 (in data set [1]; in the data set with SARS-CoV; with CCRF-CEM; with Vero; with Punta Toro virus; in the data set with Cowpox virus) was more than 100 µM throughout. This compound yielded an IC50 with West Nile virus of more than 100 µM. Further, the result in the data set with Vaccinia virus, in the data set with Human alphaherpesvirus 2, in the data set on Tacaribe virus, in the data set with Human alphaherpesvirus 1, in the data set on Dengue virus and in the data set on Human alphaherpesvirus 3 was inactive. The result (in the data set on Yellow fever virus; in the data set on Hepatitis C virus; in [3]) was inactive. Also, the EC50 in the data set on SARS-CoV is 49 µM; in data set [2], more than 100 µM; in the data set with Punta Toro virus, 65 µM; in the data set on Cowpox virus, more than 100 µM; in the data set with West Nile virus, more than 100 µM. In data set [2], the EC90 was more than 100 µM. For the same compound, in the data set on LLC-MK2, the Activity result is recorded as “Not Active”.
Consider `Nc1ncnc2c([C@@H]3C=C(CO)[C@@H](O)[C@H]3O)c[nH]c12`, for which the IC50 in data set [1] is 15.6 µM; in the data set on CCRF-CEM it was 10.6 µM; in the data set on Vero, more than 100 µM; in the data set on Cowpox virus, more than 100 µM; with West Nile virus, more than 100 µM. Besides, the outcome with Vaccinia virus, in the data set on Human alphaherpesvirus 2, in the data set with Tacaribe virus, with Human alphaherpesvirus 1, in the data set on Dengue virus and in the data set with Human alphaherpesvirus 3 was inactive. Besides, the outcome (in the data set with Yellow fever virus; with Hepatitis C virus; in data set [3]) was inactive. Further, the EC50 in [2] was 2 µM; with Cowpox virus it was more than 100 µM; in the data set on West Nile virus it was more than 100 µM. In [2], this compound gave an EC90 of 43.2 µM. Also, the Activity entry with LLC-MK2 is “Not Active”.
Turning to `Nc1nc(O)c2[nH]cc([C@@H]3C=C(CO)[C@@H](O)[C@H]3O)c2n1`, the IC50 (in [1]; in the data set on CCRF-CEM; in the data set on Vero; in the data set with Punta Toro virus; in the data set with Cowpox virus; in the data set with West Nile virus) was more than 100 µM in each case. Also, the outcome in the data set on Vaccinia virus, in the data set on Human alphaherpesvirus 2, in the data set with Tacaribe virus, in the data set with Human alphaherpesvirus 1, in the data set with Dengue virus and in the data set with Human alphaherpesvirus 3 was inactive. Further, the outcome (with Yellow fever virus; with Hepatitis C virus; in [3]) was inactive. The EC50 in the data set with SARS-CoV is more than 100 µM; in data set [2], more than 100 µM; with Punta Toro virus it was 2.5 µM; in the data set on Cowpox virus, more than 100 µM; in the data set with West Nile virus, more than 100 µM. The same compound came in with an EC90 in [2] of more than 100 µM. Moreover, the Activity result with LLC-MK2 is listed as “Not Active”.
Take `Nc1nc(=O)c([C@@H]2C=C(CO)[C@@H](O)[C@H]2O)c[nH]1`: the IC50 (in data set [1]; in the data set with CCRF-CEM; in the data set with Vero; in the data set with Punta Toro virus; in the data set on Cowpox virus; in the data set with West Nile virus) was more than 100 µM each time. Besides, the outcome in the data set on Vaccinia virus, with Human alphaherpesvirus 2, in the data set with Tacaribe virus, with Human alphaherpesvirus 1, in the data set with Dengue virus and in the data set on Human alphaherpesvirus 3 was inactive. Moreover, the outcome (with Yellow fever virus; in the data set with Hepatitis C virus; in data set [3]) was inactive. Also, the EC50 in the data set on SARS-CoV is more than 100 µM; in [2], more than 100 µM; in the data set on Punta Toro virus, more than 100 µM; in the data set on Cowpox virus it was more than 100 µM; with West Nile virus, 11 µM. This compound showed an EC90 in [2] of more than 100 µM. In addition, the Activity entry in the data set on LLC-MK2 is given as “Not Active”.

One may read the EC50 as the concentration that produces a half-maximal response. For orientation: IC50 means the concentration that inhibits the measured activity by half. As a reminder, the EC90 is the concentration needed for an effect of 90%.
